Hep lipid drop: modulators of hepatic lipid droplet formation; AML12 mouse hepatocytes, oleate lipid droplets, BODIPY imaging; 0.4% of 240,000 active; inhibition, % at 6.5 µM; AID 1656;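 active means lipid droplet intensity inhibited by at least 50%, with more than 500 cells counted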
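Test system: AML12 hepatocytes (mouse); reagent: oleate loading, 100 µM; dosing: one dose, 6.5 µM compound; incubation: overnight exposure; signal: fluorescence imaging, 20x objective, two fields per well; read-out basis: % inhibition of corrected integrated BODIPY droplet signal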
HSP90 inh: blocks HSP90-mediated luciferase refolding in reticulocyte lysate. inhibition, % at 5.6 µM. 0.91% of 290,000 active. Rabbit reticulocyte lysate, luciferase refolding luminescence, 3 h;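 active means inhibition above the screen-wide mean plus 3 SD, computed separately per campaign, cut at about 16% in these data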;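 further: 0% = DMSO wells and 100% = 60 µM geldanamycin wells; inhibitors lower the luminescence because luciferase stays unfolded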
NS3 helicase inh: inhibitors of Hepatitis C virus NS3 helicase; NS3 helicase DNA unwinding, Cy5 molecular beacon fluorescence; inhibition, % at 10.9 µM; 0.56% of 290,000 active;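 active means inhibition above the mean of all tested compounds plus 3 SD, set per campaign, cut at about 35% in these data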;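 further: 0% = DMSO wells and 100% = thioflavine S control wells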
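Test system: hepatitis C virus NS3 helicase domain fragment enzyme. Also added: annealed dual-labelled DNA beacon duplex, ATP-started. Timing: 60 min unwinding reaction at 25 °C after ATP addition. Technique: Cy5 fluorescence. Measure: % inhibition of unwinding.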
HSF-1 act: increases HSF-1 driven luciferase reporter signal; NIH3T3-HGL HSF-1 luciferase reporter, MG132, 8 h; 100% = twice DMSO control signal; activation, % at 9 µM; 1.7% of 300,000 active; AID 504408;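 active means mean replicate activation of at least 50% with a set share of replicates each reaching 50%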;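 further: 0% = median of the neutral control wells and 100% = twice that signal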
HSF1 inh: HSF1 inhibition | 0.77% of 300,000 active | activity change, negative = inhibition, % at 7.5 µM (by protocol) | NIH3T3-HGL HSE-luciferase, MG132-induced, luminescence 8 h; active compounds read low;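 active means more than half of replicate wells show activity change below -50%, luminescence cut by over half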;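 further: luciferase reports HSF-1 transcriptional activity via heat shock element; 0% = median of DMSO wells and -100% = zero luminescence signal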
HSP90 inh confirm: HSP90 inhibition, confirmation assay | shares compounds with HSP90 inh | rabbit reticulocyte lysate, luciferase refolding luminescence, 3 h | inhibition, % at 5.9 µM | 64% of 2,300 active; in the data active means inhibition above about 18%;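 further: 0% = vehicle wells and 100% = reference inhibitor wells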
luciferase ctr: counter-screen for HSP90 inhibitors: inhibitors of firefly luciferase. shares compounds with HSP90 inh. purified native firefly luciferase, luminescence. inhibition, % at 5.9 µM. 48% of 2,300 active. AID 1847;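 active means inhibition above the mean inhibition of all tested sample wells plus 3 SD, cut at about 10% in these data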;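 further: 0% = DMSO with luciferase and 100% = wells lacking luciferase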
Target sequence (P08659 whole entry, looked up): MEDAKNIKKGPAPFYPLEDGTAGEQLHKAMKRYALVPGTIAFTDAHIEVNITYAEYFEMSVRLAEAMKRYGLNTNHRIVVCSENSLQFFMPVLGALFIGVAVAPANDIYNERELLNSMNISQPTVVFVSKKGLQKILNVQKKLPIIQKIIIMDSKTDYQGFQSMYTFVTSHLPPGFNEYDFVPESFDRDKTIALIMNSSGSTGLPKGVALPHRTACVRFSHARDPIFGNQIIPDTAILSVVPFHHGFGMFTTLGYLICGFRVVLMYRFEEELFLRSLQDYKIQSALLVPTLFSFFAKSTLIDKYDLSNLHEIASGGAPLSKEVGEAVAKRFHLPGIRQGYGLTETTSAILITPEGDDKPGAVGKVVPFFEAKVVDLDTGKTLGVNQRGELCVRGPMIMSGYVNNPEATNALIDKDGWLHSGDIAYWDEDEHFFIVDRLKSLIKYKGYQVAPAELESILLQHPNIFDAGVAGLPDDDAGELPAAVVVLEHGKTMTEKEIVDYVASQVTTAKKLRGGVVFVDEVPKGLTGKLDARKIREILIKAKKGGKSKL
Starred values were filed as active, the others as inactive; ? = inconclusive; . = not tested or not shown. Only some compounds are listed: those with a hit (about 3.8% of all), similar ones and a draw of the others.

SMILES | Hep lipid drop | HSP90 inh | NS3 helicase inh | HSF-1 act | HSF1 inh | HSP90 inh confirm | luciferase ctr
CCc1sc(C(=O)Nc2nc(C)cs2)cc1C | -3 | 21* | -11 | 46 | 19 | 34* | 20*
Cc1cc(C(=O)CSc2ccc(F)cc2)cc(C)c1OC(=S)N(C)C | 6 | 75* | -3 | -65 | -62* | 70* | 74*
COCCNS(=O)(=O)c1cc(OC)c(Cl)cc1Cl | -2 | 17* | 0 | -43 | -30 | 3 | -3
CC(=O)OCCNc1cc(Sc2nc3ccccc3[nH]2)c2nonc2c1[N+](=O)[O-] | 6 | -2 | -12 | 40 | 29 | . | .
Cc1ccccc1Cn1nnc(-c2cccc(C(=O)O)c2)n1 | 2 | 38* | 4 | -18 | -7 | 54* | 66*
CCC(C)NCC(O)COCc1ccc(Cl)cc1 (centres undefined) | -3 | 4 | -3 | -6 | -3 | . | .
O=C(N/N=C/c1ccccc1[N+](=O)[O-])c1ccc2c(c1)OCCO2 | -6 | 22* | -2 | 26 | 14 | 58* | 36*
NS(=O)(=O)c1cc2c(cc1Cl)NC(Cc1ccccc1)NS2(=O)=O (centres undefined) | 21 | 1 | -2 | 8 | -7 | . | .
CCS(=O)(=O)N1CCC(NC(=O)C(Cc2cc(OC)ccc2OC)NC(C)=O)CC1 (centres undefined) | -2 | 5 | -7 | -7 | -7 | . | .
Cn1c(=O)[nH]c(=O)c2c1nc(N1CCN(c3ccccc3)CC1)n2CCSc1ncccn1 | . | -2 | -7 | 1 | -6 | . | .
Cc1cnc(C(=O)N2CCc3c([nH]c4ccccc34)C2c2ccc(F)cc2)cn1 (centres undefined) | -4 | -2 | -7 | 16 | 7 | . | .
CCn1c(=O)n(CCc2ccccc2)c(=O)c2c3c(sc21)CCCC3 | 8 | 1 | 0 | -9 | -3 | . | .
Cc1ccc(S(=O)(=O)NCC(=O)OCC(=O)NCc2cccs2)cc1 | . | . | . | 13 | -3 | . | .
CCCN(CCC)CCNC(=O)C1CCCN(S(=O)(=O)c2ccc3c(c2)oc(=O)n3C)C1 (centres undefined) | . | 1 | -3 | -2 | 4 | . | .
Nc1ccccc1NC(=O)NC(=O)c1ccccc1 | 4 | 3 | 0 | 12 | 19 | . | .
COc1ccc(N2CC(C(=O)NCCc3ccc(OC)c(OC)c3)CC2=O)cc1 (centres undefined) | . | 3 | 3 | -7 | -10 | . | .
O=C(NNc1nc2ccccc2o1)c1ccccc1 | 2 | 20* | 13 | -2 | -9 | 28* | 20*
Cc1ccc(-c2cn(-c3ccccc3)c(=S)[nH]2)cc1C | . | 19* | 30 | -69 | -61* | 27* | 15*
O=C(c1cccc(C(F)(F)F)c1)N1CCCC1 | 6 | -1 | 8 | -11 | -2 | . | .
COc1ccccc1Nc1nnc(SCC2CCCCO2)s1 (centres undefined) | 8 | 32* | 5 | 22 | 0 | 38* | 39*
Cc1ccc(-c2onc3ccc(C4OCCO4)cc23)cc1 | -13 | 35* | 3 | -38 | -33 | 1 | -20
CC(=O)c1sc(NC(=O)c2ccc(C(C)(C)C)cc2)nc1C | 9 | 30* | 3 | -13 | -15 | 9 | -5
CCN(CC)CCN1C(=O)C(=O)/C(=C(/O)c2cnn(-c3ccccc3)c2C)C1c1ccc(C)o1 (centres undefined) | . | 7 | -4 | 35 | 3 | . | .
CC(C)C(C(=O)O)N1C(=O)/C(=C/c2cccn2C)SC1=S (centres undefined) | 13 | -4 | 35 | . | . | . | .
COc1cccc(/C=N/NC(=O)c2[nH]c(C)c(C(=O)N/N=C/c3cccc(OC)c3O)c2C)c1O | 2 | 32* | 2 | -30 | -20 | -10 | -19
SMILES | Hep lipid drop | HSP90 inh | NS3 helicase inh | HSF-1 act | HSF1 inh | HSP90 inh confirm | luciferase ctr
N#CC(C#N)=C1C=CC=CN1/C(=C\c1ccccc1Cl)C(=O)c1ccccc1 | -33 | 1 | -1 | . | . | . | .
Cn1c2ccccc2c(=O)n2c(=O)c3ccccc3cc12 | . | 19* | 1 | 5 | -2 | 23* | -1
O=C(N[C@@H](Cc1c[nH]c2ccccc12)C(=O)O)C1CCN(S(=O)(=O)c2cccs2)CC1 | -2 | 20* | 2 | 22 | -5 | 4 | 0
CCOc1cc(C(=O)NCc2ccncc2)cc(OCC)c1OCC | -3 | -2 | -4 | 5 | -7 | . | .
COc1ccc(C)cc1S(=O)(=O)NCC(c1ccc2c(c1)OCO2)N1CCOCC1 (centres undefined) | . | . | . | 5 | -3 | . | .
O=C(Nc1ccc2[nH]ccc2c1)c1ccccc1 | 2 | 44* | 3 | 10 | 1 | 56* | 30*
Cc1c(/C(O)=C2\C(=O)C(=O)N(CCN(C)C)C2c2ccccc2)cnn1-c1ccccc1 (centres undefined) | 0 | 27* | -5 | -63 | -63* | 12 | -8
CN(C)c1ccc(/C=C/c2nc3ccccc3s2)cc1 | . | 76* | 8 | -82 | -80* | 92* | 90*
C=CCNC(=O)C1CC(=O)N(c2ccc(OCC(=O)Nc3ccc(C)cc3)cc2)C1 (centres undefined) | . | 1 | -3 | -27 | -10 | . | .
Cc1cccc(N=C2NN=C(c3ccc4c(c3)OCCO4)CS2)c1 | . | 28* | -8 | -55 | ? | 40* | 34*
Cc1nc(NC(=O)CN2CCC(O)(c3ccc(F)cc3)CC2)sc1C | 10 | 6 | 9 | -5 | 6 | . | .
COc1cccc(C(C(=O)NC2CCCC2)N(CCC(C)C)C(=O)CCC(=O)Nc2cc(C)on2)c1 (centres undefined) | 23 | -1 | 7 | 10 | 7 | . | .
C/C(=N\NC(=O)OC(C)(C)C)c1ccccc1Br | 13 | -4 | -11 | 27 | 9 | . | .
O=C1N(Cc2cccnc2)C[C@@H]2C[C@@H](c3ccc4nsnc4c3)N3CCC[C@@]123 | -33 | -1 | -12 | 5 | 1 | . | .
COc1cccc(C(=O)Nc2nnc(C(C)C)s2)c1 | -4 | 22* | -4 | 25 | 9 | 34* | 22*
Cc1cc(C)c2nc(NC(=O)C3CC(=O)N(Cc4ccco4)C3)sc2c1 (centres undefined) | 8 | -3 | 13 | . | . | . | .
COc1cccc(-c2nc(-c3ccccn3)no2)c1 | . | 69* | -16 | -12 | -10 | 86* | 78*
O=C1C(Nc2ccc(O)cc2)=C/C(=N/S(=O)(=O)c2cccs2)c2ccccc21 | 4 | 73* | -4 | -94 | -93* | 91* | 3
COC(=O)c1sc(NC(=O)c2oc3ccccc3c2C)nc1C | 0 | 55* | 0 | 9 | 10 | 35* | -24
CCCS(=O)(=O)c1cnc(C2COc3ccccc3O2)nc1N (centres undefined) | . | 93* | 16 | -83 | -80* | 88* | 80*
Cc1ccc(C(=O)Nc2ccc(S(=O)(=O)Nc3cnc4ccccc4n3)cc2)cc1 | 4 | -2 | -8 | 29 | 17 | . | .
COc1ccccc1-n1c(-c2ccccc2)c[nH]c1=S | 15 | 1 | -4 | 24 | 29 | . | .
CC1CCCC(NC(=O)c2nn(C)c3c2CS(=O)(=O)c2ccccc2-3)C1C (centres undefined) | 4 | -2 | 0 | 30 | 2 | . | .
CC(C)(C)C1CCC(=NNc2nc3ccccc3[nH]2)CC1 (centres undefined) | -5 | 7 | -1 | -22 | -18 | . | .
CC(=O)c1ccccc1OC(=O)COc1ccc([N+](=O)[O-])cc1 | -7 | 2 | -3 | -1 | -8 | . | .
O=C(CSc1nc(O)c(C2CCCCC2)c(=O)[nH]1)N1CCOCC1 | 3 | -1 | -12 | 0 | 7 | . | .

Source: PubChem
